Test results taken from ChEMBL document CHEMBL3784919, “Design and synthesis of novel 5-aminosalicylate (5-ASA)-4-thiazolinone hybrid derivatives with promising antiproliferative activity” (Bioorg Med Chem Lett, 2016).

Tests used:
[1] = tested on: MCF7; test: Antiproliferative activity against human MCF7 cells assessed as cell survival at 10 uM after 48 hrs by SRB assay; type: functional; settings: MCF7, 48 h, read-out: Survival
Summary of the method: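 Human breast cancer MCF-7 cells were exposed once to a single compound concentration for 48 h. Vehicle controls received DMSO, added as 0.1%. Survival was read by sulforhodamine B staining and expressed as percent of cells remaining relative to the DMSO control, set at 100%, with SD.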

[2] = tested on: MCF7; test: Antiproliferative activity against human MCF7 cells assessed as cell viability after 48 hrs by SRB assay; type: functional, cell-based; settings: MCF7, 48 h
[3] = Antiproliferative activity against human HCT116 cells assessed as cell viability after 48 hrs by SRB assay; type: functional, cell-based; settings: HCT-116, 48 h
[4] = tested on: HeLa; test: Antiproliferative activity against human HeLa cells assessed as cell viability after 48 hrs by SRB assay; type: functional, cell-based
[5] = tested on: A549; test: Antiproliferative activity against human A549 cells assessed as cell viability after 48 hrs by SRB assay; type: functional, cell-based; settings: A549, 48 h
[6] = Cytotoxicity against human F180 cells assessed as cell viability after 48 hrs by SRB assay; type: cell-based; settings: F180, 48 h
[7] = Ratio of compound IC50 to doxorubicin IC50 for human F180 cells; type: ADME, cell-based; settings: read-out: Ratio IC50

Work on `COC(=O)c1cc(NC2=NC(=O)/C(=C/c3ccc(C)cc3)S2)ccc1O` yielded a viability at 10 µM [1] of 17.8%, an IC50 [2] of 410 nM and an IC50 [3] of 450 nM. It also gave an IC50 [4] of 85 nM, an IC50 [5] of 2200 nM and an IC50 [6] of 1050 nM.
For `COC(=O)c1cc(NC2=NC(=O)/C(=C/c3ccc([N+](=O)[O-])cc3)S2)ccc1O`, the viability at 10 µM [1] was 73.9%.
With `COC(=O)c1cc(NC2=NC(=O)/C(=C/c3ccc(OC)cc3)S2)ccc1O` the viability at 10 µM [1] was 26%.
In the case of `COC(=O)c1cc(NC2=NC(=O)/C(=C/c3ccc(F)cc3)S2)ccc1O`, the viability at 10 µM [1] is reported as 86%.
With `COC(=O)c1cc(NC2=NC(=O)/C(=C/c3ccc(OC)c(OC)c3)S2)ccc1O` the viability at 10 µM [1] was 26.6%.
`COC(=O)c1cc(NC2=NC(=O)/C(=C/c3ccccc3Cl)S2)ccc1O` gave a viability at 10 µM [1] of 85%.
`COC(=O)c1cc(NC2=NC(=O)CS2)ccc1O` gave a viability at 10 µM [1] of 97%.
With `COC(=O)c1cc(NC2=NC(=O)/C(=C/c3ccccc3OC)S2)ccc1O` the viability at 10 µM [1] was 70%.
With `COC(=O)c1cc(NC2=NC(=O)/C(=C/c3ccccc3O)S2)ccc1O` the viability at 10 µM [1] was 16.5%, the IC50 [2] was 500 nM and the IC50 [3] was 3440 nM. It also gave an IC50 [4] of 1390 nM, an IC50 [5] of over 10000 nM and an IC50 [6] of over 10000 nM.
Work on `COC(=O)c1cc(NC2=NC(=O)/C(=C/c3ccc4c(c3)OCO4)S2)ccc1O` yielded a viability at 10 µM [1] of 28%.
For `COC(=O)c1cc(NC2=NC(=O)/C(=C/c3ccc(Cl)cc3)S2)ccc1O`, the viability at 10 µM [1] was 28%.
`COC(=O)c1cc(NC2=NC(=O)/C(=C/c3ccc(O)cc3)S2)ccc1O` gave a viability at 10 µM [1] of 93.5%.
With `COC(=O)c1cc(NC2=NC(=O)/C(=C/c3ccccc3)S2)ccc1O` the viability at 10 µM [1] was 67.8%.
For `COC(=O)c1cc(NC2=NC(=O)/C(=C/c3cccc(Cl)c3)S2)ccc1O`, the viability at 10 µM [1] was 65.9%.
With `COC(=O)c1cc(NC2=NC(=O)/C(=C/c3cccc([N+](=O)[O-])c3)S2)ccc1O` the viability at 10 µM [1] was 82.2%.
Molecule `COC(=O)c1cc(NC2=NC(=O)/C(=C/c3ccc(Br)cc3)S2)ccc1O` has a viability at 10 µM [1] of 19%, an IC50 [2] of 70 nM and an IC50 [3] of 5580 nM. It also gave an IC50 [4] of 3480 nM, an IC50 [5] of 8300 nM and an IC50 [6] of 10000 nM. For the same molecule, the selectivity ratio [7] was 28.
With `COC(=O)c1cc(NC2=NC(=O)/C(=C/c3ccc(N(C)C)cc3)S2)ccc1O` the viability at 10 µM [1] was 16.2%, the IC50 [2] was 630 nM and the IC50 [3] was 310 nM. For the same molecule, the IC50 [4] was 180 nM, the IC50 [5] was 2400 nM and the IC50 [6] was 940 nM.
In the case of `COC(=O)c1cc(NC2=NC(=O)/C(=C/c3cccc(Br)c3)S2)ccc1O`, the viability at 10 µM [1] is reported as 68%.
With `COc1cccc2c1C(=O)c1c(O)c3c(c(O)c1C2=O)C[C@@](O)(C(=O)CO)C[C@@H]3O[C@H]1C[C@H](N)[C@H](O)[C@H](C)O1` [DOXORUBICIN] the viability at 10 µM [1] was 4%, the IC50 [3] was 380 nM and the IC50 [4] was 100 nM. It also gave an IC50 [5] of 450 nM and an IC50 [6] of 350 nM.
For `COC(=O)c1cc(NC2=NC(=O)/C(=C/c3cc(OC)c(OC)c(OC)c3)S2)ccc1O`, the viability at 10 µM [1] was 73.3%.
